Measurements as given in paper PMC4423566 (Nature communications, 2015).
Square brackets hold non-standard residues; d marks the D form. Peptide text beside a SMILES is read from it. * marks the point of attachment. X1 = CC(=O)N[C@@H]1[C@@H](O[C@@H]2O[C@H](CO)[C@H](O)[C@H](O)[C@H]2O)[C@@H](O)[C@@H](CO[C@@H]2O[C@H](CO)[C@@H](O[C@@H]3O[C@H](CO)[C@H](O)[C@H](O[C@]4(C(=O)O)C[C@H](O)[C@@H](NC(C)=O)[C@H]([C@H](O)[C@H](O)CO)O4)[C@H]3O)[C@H](O[C@@H]3O[C@@H](C)[C@@H](O)[C@@H](O)[C@@H]3O)[C@H]2NC(C)=O)O[C@@H]1*; Phe(4-CH2SO3H) = N[C@@H](Cc1ccc(CS(=O)(=O)O)cc1)C(=O)O; Mca = COc1ccc2c(CC(=O)*)cc(=O)oc2c1

Key:
[1] = target: P-selectin; details: P-selectin inhibitor; cited from earlier work
[2] = test system: human platelet-monocyte aggregation; details: cited from earlier work
[3] = test system: E-Sel-Ig; assay: Biacore binding assay, E-selectin
Outline: (§1)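 Biotinylated test glycopeptide was captured on a streptavidin-coated sensor chip at low (< 5 RU) or high (60 RU) density. P-, L- or E-selectin-Ig was applied at 2.5–60 μg/mL. Kinetic parameters were fitted to a 1:1 binding model. Affinity relative to P-Sel-Ig was estimated by comparing binding at the two capture densities.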

[4] = test system: human neutrophil and monocyte rolling and arrest on ICAM-1/P-selectin substrate; assay: In vitro flow assay on ICAM-1/P-selectin substrate under shear; assay type: cell-based
Outline: (§2)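 Aminosilanized glass was coated with human ICAM-1-Fc plus P- or E-selectin-Fc (5 μg/mL, 1 h). Human blood cells from healthy donors were density-separated and suspended in HEPES-buffered salt solution. Cells were exposed 10 min to PBS or test compound (up to 30 μM), then perfused at 2 dynes/cm2. Video ran 2 min at 7.5 frames/s. Centroids were tracked over 10 s; < 1 μm/s counted as arrested; capture and rolling velocity scored.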

[5] = target: human P-selectin (Homo sapiens, UniProt P16109); assay: Biacore binding assay, human P-selectin; details: from Kd 22 nM
[6] = test system: platelet-neutrophil binding and platelet aggregation in venules; assay: TNF-α-induced venular inflammation, cremaster intravital microscopy; assay type: in vivo; details: 3 hr after TNF-α; GSnP-6 4 μmol/kg IV, antibody 75 μg/mouse IV
Outline: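 Male C57BL/6 mice, 6–8 weeks old, received intrascrotal TNF-α (0.5 μg) 3 h before cremaster preparation. Just before imaging, test compound (4 μmol/kg), anti-CD62P or saline was given via jugular cannula. Labels were Dylight 649 anti-CD42b (platelets) and Alexa 488 anti-Gr-1 (neutrophils). Venules 30–45 μm (8–10/mouse, 5 mice) were imaged over 2 min. Platelet signal was taken as AUC normalized to vessel area, reported as median integrated fluorescence.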

[7] = test system: E-selectin Fc chimera; assay: Flow cytometry, E-selectin Fc chimera binding to leukocytes; assay type: cell-based, human and mouse; details: GSnP-6 0 - 30 μM
Outline: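 Cells were heparinized mouse blood (cardiac puncture), citrated human blood, or cultured U937. They were incubated with test compound (0–30 μM) and species-matched selectin Fc chimera (2 μg/mL), then PE anti-Fc (1:100). Read-out was flow-cytometric MFI, expressed as percent inhibition versus PBS control, in triplicate. KPL1 and 4RA10 anti-PSGL-1 antibodies served as specificity checks.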

[8] = test system: P-selectin; assay: Microarray binding of glycopeptide mimics to selectin-Ig chimeras; set-up: species or system human and mouse; details: selectin-Ig chimeras 5-20 μg/mL, Alexa-488 anti-human IgG
[9] = target: human L-selectin Fc chimera (Homo sapiens, UniProt P14151); assay: Flow cytometry, L-selectin Fc chimera binding to human U937; assay type: cell-based; details: read-out: IC50, inhibition of PSGL-1/L-selectin interactions; human leukocytes (human U937)
[10] = test system: platelet-leukocyte aggregate formation; assay: Platelet-leukocyte aggregates in human whole blood, dual-label flow cytometry; assay type: cell-based; details: 40 μM, PAR1-activating peptide
Outline: (§3)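 Anticoagulated whole blood was treated with 40 μM test compound at room temperature. Stimulation used PAR1-activating peptide 40 μM (human) or PAR4-activating peptide 200 μM (mouse). Staining was anti-CD42a-PE/anti-CD45-APC (human) or anti-CD41-PE/anti-CD45-APC (mouse). CD45+ neutrophils and monocytes were gated by side scatter and scored as % platelet-positive. Saline and anti-CD62P (5 μg/mL) were controls. Samples were run in triplicate.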

[11] = test system: L-Sel-Ig; assay: Biacore binding assay, L-selectin
Outline: as §1

[12] = target: mouse P-selectin (Mus musculus, UniProt Q01102); assay: Biacore binding assay, mouse P-selectin; details: printed as fold lower
[13] = test system: leukocyte rolling in cremaster venules; assay: Intravital microscopy of mouse cremaster, leukocyte rolling; assay type: in vivo; details: 4 μmol/kg IV
Outline: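 Mice under IP ketamine/xylazine/atropine were kept on a 37°C blanket. Test compound (4 μmol/kg in saline) or saline was given through a jugular cannula. The cremaster was superfused with bicarbonate-buffered saline (5% CO2 in N2). Venules 30–40 μm were viewed 15–25 min post-surgical stimulation, seven per mouse. Velocities of 5–10 rolling leukocytes per venule were tracked over 2 s; mean and median were taken.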

[14] = test system: platelet-leukocyte aggregate formation; assay: Platelet-leukocyte aggregates in mouse whole blood, dual-label flow cytometry; assay type: cell-based; details: 40 μM, PAR4-activating peptide
Outline: as §3

[15] = Temperature- and pH-dependent stability by RP-HPLC; assay type: physicochemical
[16] = test system: leukocyte rolling and arrest on substrates coated with ICAM-1 and E-selectin; assay: In vitro flow assay on ICAM-1/E-selectin substrate under shear; assay type: cell-based, human; details: concentrations as high as 30 μM
Outline: as §2

[17] = Biacore, compared with P-selectin
[18] = fold lower, densities < 5 RU vs 60 RU

O=C(O)c1c(O)c(Cc2ccc(Cl)cc2)nc2c3c(ccc12)CCCC3 [PSI-697]
Kd [1]: ~200 µM
inhibition of human platelet-monocyte aggregation (in words) [2]: only weakly inhibits

COc1ccc2c(CC(=O)NCCCC[C@H](N)C(=O)N[C@@H](CCC(=O)O)C(=O)N[C@@H](Cc3ccc(CS(=O)(=O)O)cc3)C(=O)N[C@@H](CCC(=O)O)C(=O)N[C@@H](Cc3ccc(CS(=O)(=O)O)cc3)C(=O)N[C@@H](CC(C)C)C(=O)N[C@@H](CC(=O)O)C(=O)N[C@@H](Cc3ccc(CS(=O)(=O)O)cc3)C(=O)N[C@@H](CC(=O)O)C(=O)N[C@@H](Cc3ccccc3)C(=O)N[C@@H](CC(C)C)C(=O)N3CCC[C@H]3C(=O)N[C@@H](CCC(=O)O)C(=O)N[C@H](C(=O)N[C@@H](CCC(=O)O)C(=O)N3CCC[C@H]3C(=O)N[C@@H](CC(C)C)C(=O)O)[C@@H](C)O[C@H]3O[C@H](CO[C@@H]4O[C@H](CO)[C@@H](O[C@@H]5O[C@H](CO)[C@H](O)[C@H](O[C@]6(C(=O)O)C[C@H](O)[C@@H](NC(C)=O)[C@H]([C@H](O)[C@H](O)CO)O6)[C@H]5O)[C@H](O[C@@H]5O[C@@H](C)[C@@H](O)[C@@H](O)[C@@H]5O)[C@H]4NC(C)=O)[C@H](O)[C@H](O[C@@H]4O[C@H](CO)[C@H](O)[C@H](O)[C@H]4O)[C@H]3NC(C)=O)cc(=O)oc2c1 [GSnP-6] (H-K(Mca)E[Phe(4-CH2SO3H)]E[Phe(4-CH2SO3H)]LD[Phe(4-CH2SO3H)]DFLPET(X1)EPL-OH; N-terminus and C-terminus assumed)
binding to E-selectin (in words) [3, 17]: lower affinity
affinity of E-Sel-Ig for immobilized GSnP-6 relative to P-Sel-Ig [3, 18]: ~ 25 fold
inhibition of rolling and arrest ([4]; 6 μM, human neutrophils and monocytes): 80%
IC50 ([4]; read-out: IC50, inhibition of neutrophil capture in shear flow, human neutrophils, 2 dynes/cm^2): 5 µM
experimental interaction energy with P-selectin [5]: -10.5 kcal/mol
platelet accumulation, median integrated platelet fluorescence (in words) [6]: limited platelet signal
platelet aggregation and platelet-PMN binding (in words) [6]: significantly reduced
inhibition of E-selectin interactions (in words) [7]: not observed
microarray binding to P-selectin (in words) [8]: bound to P-selectin more strongly than to E- or L-selectin
IC50 [9]: ~30 µM
inhibition of platelet-monocyte aggregate formation [10]: 72%
inhibition of platelet-neutrophil aggregate formation [10]: 65%
binding to L-selectin (in words) [11, 17]: lower affinity
affinity of L-Sel-Ig for immobilized GSnP-6 relative to P-Sel-Ig [11, 18]: ~ 25 fold
Kd to murine P-selectin relative to human P-selectin [12]: ~ 9 fold
increase in median rolling velocities vs saline [13]: 2 fold
mean leukocyte rolling velocity ([13]; 15-25 min after surgical stimulation): 74.9 ± 3.4 μm/s
inhibition of platelet-monocyte aggregate formation [14]: 47%
inhibition of platelet-neutrophil aggregate formation [14]: 42%
stability at low pH ([15]; pH 5, T = 37°C): without observed degradation products
stability at high temperature ([15]; pH 7.5, T = 60°C): without observed degradation products
leukocyte rolling and arrest on ICAM-1 and E-selectin (in words) [16]: did not perturb
